The list is not random: actives were taken first. Their share in the collection is about 2.7%.
SIAE inh = blocks human sialic acid acetylesterase | Q9HAT2 | SIAE FP-Rh probe binding, fluorescence polarization | inhibition, % at 9.66 µM | 370,000 tested, 0.69% active;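 active = inhibition above a cutoff: mean of compounds within the control limits plus 3 SD of those, cut at about 17% in these data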
Target sequence (Q9HAT2 whole entry, looked up): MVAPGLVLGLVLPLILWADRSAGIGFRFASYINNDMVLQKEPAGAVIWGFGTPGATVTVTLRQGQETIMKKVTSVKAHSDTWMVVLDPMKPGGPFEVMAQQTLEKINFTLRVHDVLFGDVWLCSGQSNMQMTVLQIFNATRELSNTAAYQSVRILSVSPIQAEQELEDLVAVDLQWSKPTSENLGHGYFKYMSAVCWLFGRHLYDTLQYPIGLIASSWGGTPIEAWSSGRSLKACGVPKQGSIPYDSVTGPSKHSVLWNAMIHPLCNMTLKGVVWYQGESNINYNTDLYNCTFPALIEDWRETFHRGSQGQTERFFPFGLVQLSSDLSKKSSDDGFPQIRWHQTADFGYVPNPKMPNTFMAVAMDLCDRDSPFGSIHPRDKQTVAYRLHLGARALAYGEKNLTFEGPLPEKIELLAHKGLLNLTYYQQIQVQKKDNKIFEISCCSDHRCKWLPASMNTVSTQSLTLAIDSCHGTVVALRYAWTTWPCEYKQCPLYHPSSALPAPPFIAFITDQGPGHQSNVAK
mABHD4 FP = inhibits mouse alpha/beta hydrolase domain 4. 370,000 tested, 0.54% active. Q8VD66. purified mABHD4, FP-Rh probe fluorescence polarization. inhibition, % at 8.92 µM;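 active = inhibition exceeding the mean over every tested compound plus 3 SD, cut at about 30% in these data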
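Assay system: mouse ABHD4 enzyme, wild type / Also added: fluorescent activity-based probe FP-Rh / Doses: single nominal dose of 8.92 µM, 0.89% DMSO final / Timing: 45 min compound pre-incubation plus 60 min probe step, 25 °C / Signal: FP readout, ex 525 nm / em 598 nm / Control set: S159A mutant/DMSO as 100%, compound-well median as 0%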
PRMT1 inh = inhibitors of human PRMT1; Q99873; recombinant PRMT1, activity-based probe fluorescence polarization; inhibition, % at 2.79 µM; 370,000 tested, 1.3% active;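 active = inhibition above about 21% made by adding two undisclosed values, limit read from the data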
TCR CD3 inh = inhibitors of human TCR-CD3 interaction | TAMRA-labeled TCR probe fluorescence, biochemical | inhibition, % at 9.4 µM | 360,000 tested, 0.37% active; in the data active = inhibition above about 19%;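 note: recombinant mutant TCR 2C K166C tagged with TAMRA read by polarization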
HTRA1 inh = inhibitors of human serine peptidase HTRA1; Q92743; AID 504803; recombinant HTRA1, FP-rhodamine activity-based probe, fluorescence polarization; inhibition, % at 5.96 µM; 340,000 tested, 0.5% active; in the data active = inhibition above about 36%
SIAE inh conf = human SIAE inhibition, confirmation; 2,300 tested, 13% active; inhibition, % at 9.66 µM; SIAE FP-Rh activity-based probe, fluorescence polarization; shares compounds with SIAE inh;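 active = mean inhibition of the replicates above the hit cutoff set in the primary screen, cut at about 17% in these data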;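 note: inhibitors lower polarization as more probe stays unbound to SIAE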
Large screens that a line does not name were inactive (follow-up assays come after a bar, where shown).

Cc1ccc(C(=O)N2NC(c3ccc(F)cc3)C3C(=O)N(c4ccc(C)cc4)C(=O)C32)cc1 (stereo not given)	none
CC(C)C(=O)NNC(=O)c1c(O)c2ccccc2[nH]c1=O	none
COC(=O)[C@@H](Cc1ccccc1)N[C@H](/C=C/c1ccccc1)[C@@H](O)Cc1ccccc1	none (no result: HTRA1 inh)
O=C(Nc1ccc(Cl)c(Cl)c1)c1ccc(Cl)c(Cl)c1	none
O=C(c1ccccc1Oc1ccccc1)N1CCC(Oc2cccnc2)CC1	SIAE inh 20 (no result: TCR CD3 inh, HTRA1 inh) | SIAE inh conf inactive
Cc1ccc(-n2[nH]c(C)c(C=Nc3ccc4[nH]c(=O)[nH]c4c3)c2=O)cc1	SIAE inh 23 | SIAE inh conf inactive
COCCCNC(=O)C[C@H]1C[C@@]2(C(=O)OC)C(=C[C@H](COCc3ccccc3)O[C@@H]2C)N(Cc2ccc3c(c2)OCO3)C1=O	SIAE inh 29 (no result: HTRA1 inh) | SIAE inh conf inactive
Cc1ccccc1NS(=O)(=O)c1ccc(C(=O)N2CCN(S(=O)(=O)c3ccccc3)CC2)cc1	SIAE inh 19 | SIAE inh conf inactive
COc1cc(/C=N/Nc2nc3ccccc3[nH]2)ccc1O	SIAE inh 18 | SIAE inh conf inactive
Cc1ccc(CN(C)C(=O)c2ccc(S(=O)(=O)N3CCCCCC3)cc2)o1	SIAE inh 17 | SIAE inh conf inactive
O=C(/C=C(\Nc1cc(Cl)c(F)c(Cl)c1)c1ccccc1)c1ccccc1	none (no result: HTRA1 inh)
CCCCN1CCN=C1N(C)C	SIAE inh 17 | SIAE inh conf inactive
O=C(NCCCN1CCOCC1)c1ccc(S(=O)(=O)Nc2ccccc2F)cc1	SIAE inh 17 | SIAE inh conf inactive
Cc1noc(C)c1COC(=O)c1csc2c1CCC(C)C2 (stereo not given)	SIAE inh 20 | SIAE inh conf inactive
COc1ccccc1NC(=S)N1CCN(c2cccc(C)c2C)CC1	none
Cc1ncc(CO)c(CNc2ccc(-c3nc4ccccc4[nH]3)cc2)c1O	none
CNC(=S)N/N=C/c1cn(CCOc2cccc(OC)c2)c2ccccc12	SIAE inh 22 | SIAE inh conf inactive
CC(=O)Nc1cc(-c2ccc(N3CCN(C)CC3)cc2)cn2c(-c3ccc(F)c(Cl)c3)cnc12	SIAE inh 18.1 (no result: HTRA1 inh) | SIAE inh conf inactive
O=C(NCCNC(=O)c1ccc([N+](=O)[O-])cc1)c1ccncc1	none
COc1ccc(Cl)cc1NC(=S)N1CCN(c2ccccn2)CC1	none
CC(=O)NC12CC3CC(C1)CC(C(=O)N1CCN(S(=O)(=O)c4ccccc4C#N)CC1)(C3)C2	SIAE inh 28 | SIAE inh conf inactive
CC1(c2ccccc2)NC(=O)N(CC(=O)Nc2ccc(N3CCOCC3)cc2)C1=O (stereo not given)	SIAE inh 19 | SIAE inh conf inactive
Cc1cc(N2CCNC[C@@H]2C)ccc1N1CCN(Cc2ccccc2)[C@H](C)C1	none (no result: HTRA1 inh)
Cc1cccc(S(=O)(=O)Nc2ccc(C)c3c2OC(C)(C)C3)c1	SIAE inh 23.7 | SIAE inh conf inactive
COc1ccc(N2CCN(c3ncnc4scc(-c5ccc(C)cc5)c34)CC2)cc1	SIAE inh 17 | SIAE inh conf inactive
CC(/C=C/c1ccc(N(C)C)cc1)=N\N=C1\NC(=O)CC(C(=O)Nc2ccccc2)S1 (stereo not given)	SIAE inh 19 | SIAE inh conf inactive
CN(C)C1=NCCN1CCCC1CCCCC1	none
Cc1cc(NN=Cc2ccccn2)nc2c(C)cccc12	none (no result: HTRA1 inh)
Cc1ccc(Cn2cc(CN3[C@H](CC(C)C)COc4cc(Br)ccc4S3(=O)=O)nn2)cc1	none (no result: TCR CD3 inh, HTRA1 inh)
O=C1c2ccccc2C(Nc2ccc3c(c2)OCO3)N1Cc1ccco1 (stereo not given)	SIAE inh 19 | SIAE inh conf inactive
O=C(CN1CCN(c2ccc(O)cc2)CC1)Nc1cc(S(=O)(=O)N2CCCCC2)ccc1Cl	SIAE inh 21 | SIAE inh conf inactive
COC(=O)C1CCN(c2ccc(C(N)=O)cc2[N+](=O)[O-])CC1	none
COC(=O)C1=C(C)N(Cc2cccc(C(F)(F)F)c2)C(=NCc2ccc(C(F)(F)F)cc2)NC1c1ccc(Cl)cc1 (stereo not given)	none (no result: HTRA1 inh)
Cc1oc(-c2ccccc2Cl)nc1CSCC(=O)NC1CC1	none
Cc1ccccc1Cn1cc(COC(=O)N(C)Cc2ccccc2)nn1	none (no result: TCR CD3 inh, HTRA1 inh)

Screening results from PubChem BioAssay.
